Assay results published in PubChem BioAssay AID602169 (The Scripps Research Institute Molecular Screening Center, 2012).
Active and inactive are the calls of the source.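 Rule for the calls: active = luciferase reporter signal inhibited by 20% or more; inactive = inhibition below 20%.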

Tested on: BG1Luc4E2 ER-luciferase reporter inhibition, 24 h
Assay: suppression of estradiol-induced ERE reporter expression – BG1Luc4E2 ovarian carcinoma cells, luminescence, counter-screen for AHR activator project, late-stage follow-up (AID 602169)
Conditions: at 10 µM; hits give high values
Summary of the method: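 Replicates – triplicate wells per compound · Assay system – BG1Luc4E2 human ovarian carcinoma cells with stable ERE-driven firefly luciferase · Incubation – 5-day estrogen depletion, then 24 h compound exposure at 37 °C · Technique – luciferase luminescence after lysis · Also added – estradiol 17β stimulus · Doses – single dose of 10 µM per compound · Medium – phenol red-free DMEM, charcoal-stripped serum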

| SMILES | inhibition |
| --- | --- |
| Cc1c(-c2ccn[nH]2)cc(NC(=O)c2ccc(Cl)cc2)c(=O)n1N | 1% (inactive) |
| COc1ccccc1NC(=O)c1ccc(C(=O)Nc2ccccc2OC)nc1 | 0% (inactive) |
| COc1ccccc1NC(=O)Nc1cccnc1 | 3% (inactive) |
| O=C1c2ccccc2-c2nc3ccccc3nc21 | 34% |
| O=C(CN1CCOCC1)Nc1nc2ccc([N+](=O)[O-])cc2s1 | 11% (inactive) |
| CCOc1ccccc1NC(=O)c1ccc2nccnc2c1 | 8% (inactive) |
| COc1ccccc1C(=O)Nc1ccc(N2CCCCC2)cc1 | 47% |
| CCC(=O)Nc1cc(OC)c(NC(=O)c2ccccc2)cc1OC | 1% (inactive) |
| Cn1c(N)c(C(=O)Nc2ccccc2F)sc1=S | 5% (inactive) |
| CCOc1ccc(NC(=O)c2cc3ccccc3cc2OC)cc1 | 5.3% (inactive) |
| CCOc1ccc(-c2cc(C)n3nc(C(N)=O)cc3n2)cc1 | 0% (inactive) |
| CCOC(=O)Cc1cc(-c2ccc(O)cc2)nc2ccc3ccccc3c12 | 28% |
| O=C(Nc1cccc(Cl)c1)c1cccnn1 | 2% (inactive) |
| CN(C)c1nc(N)nc(-c2nc3ccccc3s2)n1 | 44% |
| COc1cc2c(cc1NC(=O)Nc1ccc(C)cc1)oc1ccccc12 | 5% (inactive) |
| Cn1c(C(=O)N2CCC(C(N)=O)CC2)cc2cc(Cl)ccc21 | 4% (inactive) |
| COc1cc2ccccc2cc1C(=O)Nc1ccc(C)cc1 | 40% |

| SMILES | inhibition |
| --- | --- |
| Cc1nc(N)nc(Nc2ccc(Cl)cc2)c1Br | 7% (inactive) |
| Cc1csc(SCC(=O)Nc2ccc(Cl)cn2)n1 | 0% (inactive) |
| Cc1ccc(-c2cc(-c3cccs3)[nH]n2)c(O)c1 | 20% |
| Cc1ccc(Nc2ncccc2C(N)=O)cc1 | 24% |
| Cc1ccccc1-c1nc(-c2cccnc2)no1 | 22% |
| CC(=O)c1ccc(NC(=O)c2cc(Cl)nc3ccccc23)cc1 | 2% (inactive) |
| CCCC(=O)Nc1nn(C)c2nc3cc(C)ccc3cc12 | 0% (inactive) |
| COc1ccccc1NC(=O)c1ccc2c(c1)nnn2C | 0% (inactive) |
| Cc1nnc(N2C(=O)c3cccc4c([N+](=O)[O-])ccc(c34)C2=O)s1 | 0% (inactive) |
| O=C(Nc1ccon1)c1cnc2sccn2c1=O | 34% |
| COc1ccc(Cl)cc1C(=O)Nc1ccc(N(C)C(C)=O)cc1 | 2% (inactive) |
| Cc1cc(Nc2ccc(Br)cc2)n2nc(C)nc2n1 | 0% (inactive) |
| COc1ccc(NC(=O)c2cccc3c(Br)cccc23)cc1 | 31% |
| CN1CCN(CCCNC(=O)c2cc3c(-c4ccc(Cl)cc4)nn(C)c3s2)CC1 | 0% (inactive) |
| COc1ccc(C(=O)Nc2cc(OC)c(NC(=O)c3ccco3)cc2OC)cc1 | 0% (inactive) |
| COC(=O)c1ccccc1NC(=O)Cn1ccnc1 | 3% (inactive) |
